Test results reported in ChEMBL document CHEMBL1806474, “Diversity oriented design of various hydrazides and their in vitro evaluation against Mycobacterium tuberculosis H37Rv strains” (2011).
≈ marks a conversion by molar mass, not a printed value.

Key:
Type in all cases: functional
[1] = tested on: Mycobacterium tuberculosis; assay: Antimycobacterial activity against Mycobacterium tuberculosis H37Rv ATCC 27294 after 5 to 8 days by microplate alamar blue assay
[2] = tested on: Mycobacterium tuberculosis; assay: Growth inhibition of Mycobacterium tuberculosis H37Rv ATCC 27294 after 5 to 8 days by microplate alamar blue assay
[3] = tested on: Mycobacterium tuberculosis; assay: Antimycobacterial activity against Mycobacterium tuberculosis
How it was run: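 Radiometric BACTEC 460 assay in 7H12 broth (BACTEC-12B, 4 mL) with M. tuberculosis H37Rv ATCC 27294. Inoculum came from 7H9/glycerol/0.05% Tween 80 cultures at OD550 0.45–0.55, diluted to reach GI 999 in five days. Compounds were from 1 mg/mL DMSO stocks, with DMSO controls. GI was read daily at 37 °C, 5–8 days. % inhibition = [1 − (GI test/GI control)] × 100. MIC was set against a 1:100 diluted control.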

[4] = Mycobacterium tuberculosis, H37Rv ATCC 27294

Question: `O=C1Nc2c(ccc(Cl)c2Cl)C(=O)/C1=N/Nc1ccccc1` was tested. Which MIC99 [1, 4] did it give?
Answer: Its MIC99 is < 6.25 µg/mL.

Question: And the “growth inhibition (GI)” value [2]?
Answer: The value was 85%.

Question: Which MIC99 [1, 4] does the source give for `O=C1Oc2ccc(-c3ccccc3)cc2C(=O)/C1=N/Nc1c(Cl)cccc1Cl` here?
Answer: Its MIC99 is < 6.25 µg/mL.

Question: And the “growth inhibition (GI)” value [2]?
Answer: The value was 23%.

Question: Which MIC99 [1, 4] does the source give for `CN1C(=O)/C(=N\Nc2ccccc2[N+](=O)[O-])C(=O)c2ccccc21` here?
Answer: The MIC99 was < 6.25 µg/mL.

Question: And the “growth inhibition (GI)” value [2]?
Answer: The value was 94%.

Question: What does the source list for `CC(=O)c1c(C)[nH]c(C(=O)N/N=C/c2cccc([N+](=O)[O-])c2)c1C`?
Answer: MIC99 [1, 4]: < 6.25 µg/mL; growth inhibition (GI) [2]: 18%

Question: Which MIC [3] does the source give for `CCCc1cc(=O)oc2c3c(c4c(c12)OC(C)(C)C=C4)O[C@H](C)[C@@H](C)[C@@H]3O` [CALANOLIDE A] here?
Answer: Its MIC is 3.13 µg/mL (≈ 8.45 µM).

Question: Which results are given for `O=C1Oc2ccc(-c3ccccc3)cc2C(=O)/C1=N/Nc1ccccc1[N+](=O)[O-]`?
Answer: MIC99 [1, 4]: < 6.25 µg/mL; growth inhibition (GI) [2]: 25%

Question: `O=C1Nc2cc([N+](=O)[O-])ccc2C(=O)/C1=N/Nc1ccc(Cl)c(F)c1` was tested. Which MIC99 [1, 4] did it give?
Answer: Its MIC99 is < 6.25 µg/mL.

Question: And the “growth inhibition (GI)” value [2]?
Answer: Its value is 70%.

Question: For `Cc1cccc(N/N=C2\C(=O)Oc3ccc(-c4ccccc4)cc3C2=O)c1`, which MIC99 [1, 4] is on record?
Answer: Its MIC99 is < 6.25 µg/mL.

Question: And the “growth inhibition (GI)” value [2]?
Answer: The value was 23%.

Question: How did the MIC97 [1] turn out when `CO[C@H]1/C=C/O[C@@]2(C)Oc3c(C)c(O)c4c(O)c(c(/C=N/N5CCN(C)CC5)c(O)c4c3C2=O)NC(=O)/C(C)=C\C=C\[C@H](C)[C@H](O)[C@@H](C)[C@@H](O)[C@@H](C)[C@H](OC(C)=O)[C@@H]1C` [RIFAMPIN] was run?
Answer: Its MIC97 is 0.015 µg/mL (≈ 0.0182 µM).

Question: What about the MIC95 [1, 4] of the same molecule?
Answer: The MIC95 was 0.25 µg/mL (≈ 0.304 µM).

Question: What does the source list for `CC(=O)c1c(C)[nH]c(C(=O)N/N=C/c2ccc(C)cc2)c1C`?
Answer: MIC99 [1, 4]: < 6.25 µg/mL; growth inhibition (GI) [2]: 92%

Question: `Cc1cccc(N/N=C2\C(=O)Nc3c(cccc3[N+](=O)[O-])C2=O)c1` was tested. Which MIC99 [1, 4] did it give?
Answer: Its MIC99 is < 6.25 µg/mL.

Question: And the “growth inhibition (GI)” value [2]?
Answer: The value was 95%.

Question: What does the source list for `O=C1Nc2ccccc2C(=O)/C1=N/Nc1ccccc1`?
Answer: MIC99 [1, 4]: < 6.25 µg/mL; growth inhibition (GI) [2]: 97%

Question: How did the MIC99 [1, 4] turn out when `O=C1Nc2cc([N+](=O)[O-])ccc2C(=O)/C1=N/Nc1ccc(Br)cc1` was run?
Answer: Its MIC99 is < 6.25 µg/mL.

Question: And the “growth inhibition (GI)” value [2]?
Answer: Its value is 100%.

Question: `CC(=O)c1c(C)[nH]c(C(=O)N/N=C/c2ccc([N+](=O)[O-])cc2)c1C` was tested. Which MIC99 [1, 4] did it give?
Answer: Its MIC99 is < 6.25 µg/mL.

Question: What about the “growth inhibition (GI)” value [2] of the same molecule?
Answer: The value was 32%.

Question: With `CC(=O)c1c(C)[nH]c(C(=O)N/N=C/c2cccc(Cl)c2)c1C` as the molecule, how does the MIC99 [1, 4] read?
Answer: Its MIC99 is < 6.25 µg/mL.

Question: What about the “growth inhibition (GI)” value [2] of the same molecule?
Answer: The value was 29%.

Question: `Cc1ccccc1N/N=C1\C(=O)Oc2ccc(-c3ccccc3)cc2C1=O` was tested. Which MIC99 [1, 4] did it give?
Answer: The MIC99 was < 6.25 µg/mL.

Question: And the “growth inhibition (GI)” value [2]?
Answer: Its value is 17%.

Question: What does the source list for `O=C1Nc2cc([N+](=O)[O-])ccc2C(=O)/C1=N/Nc1ccccc1-c1ccccc1`?
Answer: MIC99 [1, 4]: < 6.25 µg/mL; growth inhibition (GI) [2]: 100%

Question: For `COc1ccc(N/N=C2\C(=O)Oc3ccc4ccccc4c3C2=O)cc1`, which MIC99 [1, 4] is on record?
Answer: The MIC99 was < 6.25 µg/mL.

Question: And the “growth inhibition (GI)” value [2]?
Answer: The value was 55%.

Question: How did the MIC99 [1, 4] turn out when `O=C1Nc2c(cccc2[N+](=O)[O-])C(=O)/C1=N/Nc1ccc(Cl)c(Cl)c1` was run?
Answer: Its MIC99 is < 6.25 µg/mL.

Question: And the “growth inhibition (GI)” value [2]?
Answer: The value was 79%.

Question: `O=C1Nc2ccc(Cl)cc2C(=O)/C1=N/Nc1ccc(Cl)cc1` was tested. Which MIC99 [1, 4] did it give?
Answer: The MIC99 was < 6.25 µg/mL.

Question: What about the “growth inhibition (GI)” value [2] of the same molecule?
Answer: Its value is 98%.

Question: With `Cc1c(Cl)cccc1N/N=C1\C(=O)Nc2cc([N+](=O)[O-])ccc2C1=O` as the molecule, how does the MIC99 [1, 4] read?
Answer: The MIC99 was < 6.25 µg/mL.

Question: And the “growth inhibition (GI)” value [2]?
Answer: Its value is 98%.

Question: What does the source list for `O=C1Oc2ccc3ccccc3c2C(=O)/C1=N/Nc1ccc(Cl)cc1`?
Answer: MIC99 [1, 4]: < 6.25 µg/mL; growth inhibition (GI) [2]: 88%

Question: `O=C1Nc2ccc(Cl)cc2C(=O)/C1=N/Nc1ccccc1[N+](=O)[O-]` was tested. Which MIC99 [1, 4] did it give?
Answer: The MIC99 was < 6.25 µg/mL.

Question: What about the “growth inhibition (GI)” value [2] of the same molecule?
Answer: The value was 64%.

Question: `O=C1Oc2ccc3ccccc3c2C(=O)/C1=N/Nc1ccc([N+](=O)[O-])cc1` was tested. Which MIC99 [1, 4] did it give?
Answer: Its MIC99 is < 6.25 µg/mL.

Question: What about the “growth inhibition (GI)” value [2] of the same molecule?
Answer: The value was 94%.

Question: Which results are given for `O=C1Nc2c(cccc2[N+](=O)[O-])C(=O)/C1=N/Nc1cccc(Cl)c1`?
Answer: MIC99 [1, 4]: < 6.25 µg/mL; growth inhibition (GI) [2]: 82%

Question: Which results are given for `O=C1Nc2c(cccc2[N+](=O)[O-])C(=O)/C1=N/Nc1ccccc1[N+](=O)[O-]`?
Answer: MIC99 [1, 4]: < 6.25 µg/mL; growth inhibition (GI) [2]: 80%

Question: With `O=C1Nc2c(cccc2[N+](=O)[O-])C(=O)/C1=N/Nc1cccc([N+](=O)[O-])c1` as the molecule, how does the MIC99 [1, 4] read?
Answer: Its MIC99 is < 6.25 µg/mL.

Question: What about the “growth inhibition (GI)” value [2] of the same molecule?
Answer: Its value is 60%.

Question: `O=C1Nc2c(cccc2[N+](=O)[O-])C(=O)/C1=N/Nc1ccc(Cl)cc1` was tested. Which MIC99 [1, 4] did it give?
Answer: The MIC99 was < 6.25 µg/mL.

Question: And the “growth inhibition (GI)” value [2]?
Answer: Its value is 61%.

Question: Which results are given for `O=C1Nc2c(ccc(Cl)c2Cl)C(=O)/C1=N/Nc1ccc([N+](=O)[O-])cc1`?
Answer: MIC99 [1, 4]: < 6.25 µg/mL; growth inhibition (GI) [2]: 89%

Question: Which MIC99 [1, 4] does the source give for `O=C1Oc2ccc3ccccc3c2C(=O)/C1=N/Nc1ccccc1` here?
Answer: The MIC99 was < 6.25 µg/mL.

Question: What about the “growth inhibition (GI)” value [2] of the same molecule?
Answer: The value was 62%.

Question: With `Cc1cccc(N/N=C2\C(=O)Nc3cc(Cl)ccc3C2=O)c1` as the molecule, how does the MIC99 [1, 4] read?
Answer: Its MIC99 is < 6.25 µg/mL.

Question: What about the “growth inhibition (GI)” value [2] of the same molecule?
Answer: Its value is 70%.

Question: `Cc1cc(C)cc(N/N=C2\C(=O)Oc3ccc4ccccc4c3C2=O)c1` was tested. Which MIC99 [1, 4] did it give?
Answer: The MIC99 was < 6.25 µg/mL.

Question: And the “growth inhibition (GI)” value [2]?
Answer: The value was 58%.

Question: With `O=C1Oc2ccc(-c3ccccc3)cc2C(=O)/C1=N/Nc1ccc(F)cc1` as the molecule, how does the MIC99 [1, 4] read?
Answer: Its MIC99 is < 6.25 µg/mL.

Question: And the “growth inhibition (GI)” value [2]?
Answer: Its value is 18%.

Question: For `CC(=O)c1c(C)[nH]c(C(=O)N/N=C/c2ccc(N(C)C)cc2)c1C`, which MIC99 [1, 4] is on record?
Answer: The MIC99 was < 6.25 µg/mL.

Question: What about the “growth inhibition (GI)” value [2] of the same molecule?
Answer: Its value is 18%.

Question: With `Cc1cccc(N/N=C2\C(=O)Oc3ccc4ccccc4c3C2=O)c1C` as the molecule, how does the MIC99 [1, 4] read?
Answer: Its MIC99 is < 6.25 µg/mL.

Question: And the “growth inhibition (GI)” value [2]?
Answer: The value was 64%.

Question: What does the source list for `O=C1Oc2ccc(-c3ccccc3)cc2C(=O)/C1=N/Nc1cccc(F)c1Cl`?
Answer: MIC99 [1, 4]: < 6.25 µg/mL; growth inhibition (GI) [2]: 19%
